Source: ChEMBL document CHEMBL4118110, “The identification of inhibitory compounds of Rickettsia prowazekii methionine aminopeptidase for antibacterial applications” (Bioorg Med Chem Lett, 2018)

Legend:
[1] = (§1) Inhibition of Rickettsia prowazekii N-terminal His6-tagged methionine aminopeptidase 1 expressed in Escherichia coli DLB3 Rosetta cells using Met-AMC as substrate preincubated for 1 hr followed by 30 mins incubation after substrate addition measured after 90 mins in presence of MnCl2 by fluorescence assay
Procedure, shortened: (§2)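 Recombinant R. prowazekii MetAP with Mn(II) as the metal cofactor. Met-AMC substrate; release of free AMC is followed by fluorescence (excitation 360 nm, emission 460 nm). Activity is the slope of fluorescence versus time, compared with an uninhibited control.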

[2] = as §1, with “cells at 10 uM” for “cells”, “assay relative to control” for “assay”; procedure, shortened: as §2

SMILES | IC50 [1] | inhibition [2]
Nc1nnc(SCCC(=O)OC2CCCCC2)[nH]1 | 9.4 µM | –
Cc1nnc(C(N)c2ccccc2)o1 (stereo not drawn) | – | 5 to 8%
Cc1cccc(-c2nnc(C(C)N)o2)c1 (stereo not drawn) | – | 1 to 43%
CC(C)c1ccc(CSc2nnc(N)[nH]2)cc1 | – | 48 to 90%
O=C(O)C(Sc1nnc[nH]1)c1ccccc1 (stereo not drawn) | – | 3 to 41%
Cc1ccc(-n2nnc(C(=O)O)c2C2CC2)cc1 | – | 1 to 44%
O=C(O)c1ccc(CSc2ccccc2)o1 | – | 5 to 34%
Cc1c(C(=O)O)sc2nc(CN(C)C)[nH]c(=O)c12 | – | 20 to 25%
O=C(O)c1cc(C2CC2)on1 | – | 28 to 30%
Nc1nnc(SCC(=O)OC2CCCCC2)[nH]1 | – | 60 to 68%
COc1ccccc1NC(=O)CSc1nc[nH]n1 | – | 19 to 52%
Cc1ccc2nc(-c3ccccn3)c(C(=O)O)cc2c1 | – | 1 to 13%
Cc1nnc(CN)o1 | – | 13 to 32%
Cc1ccc(Sc2ccc(C(=O)O)o2)cc1 | – | 27 to 62%
Cc1ccc(N2C(=O)CC(Sc3nc[nH]n3)C2=O)cc1 (stereo not drawn) | – | 40 to 56%
O=C(O)c1ccc(-c2cc(Cl)ccc2Cl)o1 | – | 1 to 57%
O=C(O)c1nc(C2CC2)n2ccccc12 | – | 40 to 68%
COc1cccc(-c2cc(C(=O)O)no2)c1 | – | 31 to 35%
O=C(O)c1cn(-c2ccccc2)nn1 | – | 1 to 47%
NC(=O)c1nc(-c2ccccc2)oc1Cl | – | 4 to 59%
CCOC(=O)CSc1n[nH]c(-c2ccco2)n1 | – | 1 to 51%
O=c1cc(CN2CCCCCC2)occ1O | – | 32 to 44%
Nc1nnc(SCc2ccc([N+](=O)[O-])cc2)[nH]1 | – | 42 to 45%

SMILES | IC50 [1] | inhibition [2]
CN(C)C(=O)CSc1n[nH]c(-c2ccco2)n1 | – | 1 to 3%
c1ccc(-c2nc3ccccc3o2)nc1 | – | 1 to 46%
Cc1cc(C)cc(OCCSc2nnc(N)[nH]2)c1 | – | 38 to 39%
C=C(C)Cn1cnc2sc(C(=O)O)c(C)c2c1=O | – | 8 to 33%
CC(C)CC(N)c1nnc2ccccn12 (stereo not drawn) | – | 22 to 61%
O=C(O)c1ccc(-c2ccccc2Cl)s1 | – | 1 to 48%
CCOC(=O)CSc1nnc(-c2ccncc2)[nH]1 | – | 1 to 59%
O=C(O)c1ccc(CS(=O)(=O)c2ccccc2)o1 | – | 16 to 27%
CCc1n[nH]c(SCC(=O)NCCc2ccccc2)n1 | – | 1 to 15%
Cc1ccc(OCCCCSc2nnc(N)[nH]2)cc1 | – | 45 to 65%
CC(C)OC(=O)c1ccc(CSc2nnc(N)[nH]2)cc1 | – | 59 to 66%
Cc1c(C(=O)O)sc2nc[nH]c(=O)c12 | – | 44 to 51%
COc1ccc(OCCSc2n[nH]c(N)n2)cc1 | – | 27 to 32%
COc1ccc(C(=O)CSc2n[nH]c(N)n2)cc1 | – | 32 to 58%
O=C(CSc1nnc[nH]1)c1cccc2ccccc12 | – | 1 to 39%
Cc1ccc(CSc2nnc(N)[nH]2)cc1 | – | 36%
COc1ccccc1NC(=O)CSc1nnc(C)[nH]1 | – | 1 to 15%
O=C(O)c1ccc(-c2cc(Cl)ccc2Cl)s1 | – | 1 to 80%
O=C(O)C1Cc2c([nH]c3ccccc23)CN1 (stereo not drawn) | – | 17 to 19%
CCc1nnc(SCC(=O)c2ccc(Cl)cc2)[nH]1 | – | 9 to 23%
Cc1[nH]nc(C(=O)O)c1-c1ccccc1 | – | 2 to 37%
Cc1ccc(NC(=O)CSc2nnc[nH]2)c(C)c1 | – | 25 to 66%
Cc1nc2ccccc2n1Cc1ccc(C(=O)O)o1 | – | 10 to 21%

SMILES | IC50 [1] | inhibition [2]
O=C1CCCN1c1ccc(S(=O)(=O)Nc2cccc3cccnc23)cc1 | – | 5 to 22%
O=C1C(Cl)=C(N2CCCCC2)C(=O)c2ccccc21 | – | 12 to 46%
CCc1nnc(SCC(=O)c2ccc(F)cc2)[nH]1 | – | 2 to 13%
O=C(O)c1nn(-c2ccccc2)c(=O)c2ccccc12 | – | 21 to 44%
Cc1n[nH]c(SCc2ccc([N+](=O)[O-])cc2)n1 | – | 1 to 38%
O=C(NCc1ccco1)c1ccc2nc(O)c(O)nc2c1 | – | 35 to 39%
Cc1ccc(C(=O)CSc2nnc(-c3ccco3)[nH]2)cc1 | – | 24 to 26%
O=C(CSc1nnc(-c2ccco2)[nH]1)c1ccccc1 | – | 17 to 22%
Cc1cc(OC(C)C(=O)NN)cc(C)c1Cl (stereo not drawn) | – | 31 to 69%
O=c1c2ccc(-c3ccccn3)nc2[nH]n1-c1ccccc1 | – | 1 to 55%
Cc1ccccc1NC(=O)CSc1nnc[nH]1 | – | 26 to 64%
CCOC(=O)C(C)Sc1nnc(N)[nH]1 (stereo not drawn) | – | 36 to 55%
CC(C)CCNC(=O)c1ccc2[nH]c(=O)c(=O)[nH]c2c1 | – | 49 to 54%
NCc1nc(-c2ccc(F)cc2)no1 | – | 62 to 70%
Nc1nnc(SCCc2ccccc2)[nH]1 | – | 14 to 42%
CCOC(=O)CSc1nnc(CC)[nH]1 | – | 6 to 22%
CC(C)(Oc1ccc(Cl)cc1)C(=O)NN | – | 42 to 46%
CC(C)(C)C1CCc2n[nH]c(C(=O)O)c2C1 (stereo not drawn) | – | 1 to 41%
NCc1nnc(-c2ccccc2)o1 | – | 12 to 13%
COc1ccc(N2C(=O)CCC2=O)cc1S(=O)(=O)Nc1cccc2cccnc12 | – | 14 to 36%
Cc1cc(C)n2c(C(N)CC(C)C)nnc2n1 (stereo not drawn) | – | 6 to 23%
Nc1nnc(SCCN2CCCCC2)[nH]1 | – | 1 to 34%
CSc1cc(C(=O)O)nc(-c2ccccn2)c1 | – | 36 to 68%

SMILES | IC50 [1] | inhibition [2]
CC(N)c1nnc(-c2ccccc2)o1 (stereo not drawn) | – | 1 to 32%
O=C(O)c1cc(-c2ccccn2)nc2ccc(F)cc12 | – | 29 to 61%
COc1ccc(-c2nnc3c(N)cccn23)cc1 | – | 13 to 23%
O=C(O)c1n[nH]c2ccccc12 | – | 35 to 36%
O=C(O)c1ccc(C2=NCc3ccccc3N2)o1 | – | 7 to 63%
Nc1nnc(SCc2cccc(Cl)c2)[nH]1 | – | 1 to 23%
CCc1nnc(SCC(=O)c2ccc(C(C)C)cc2)[nH]1 | – | 9 to 44%
COc1cccc(-c2nnc(CN)o2)c1 | – | 1 to 33%
CCc1n[nH]c(SCC(=O)c2cc(C)ccc2C)n1 | – | 11 to 43%
NC(=O)c1ccccc1N | – | 1 to 33%
Cc1n[nH]c(O)c1C1=NCCCCC1 | – | 4 to 65%
C#CCSc1nc2sc(C(=O)O)c(C)c2c(=O)[nH]1 | – | 9 to 58%
O=C(O)c1ccc(S(=O)(=O)Cl)s1 | – | 2 to 36%
Cc1ccc(SCc2ccc(C(=O)O)o2)cc1 | – | 4 to 9%
Cc1c(C(=O)O)sc2nc3n(c(=O)c12)CCC3 | – | 34 to 50%
CN(C)c1cccc(-c2ccc(C(=O)NN)cc2)c1 | – | 29 to 56%
O=C(O)c1ccc(Sc2ccc(Br)cc2)o1 | – | 1 to 48%
CCOC(=O)c1cccc(CSc2nnc(N)[nH]2)c1 | – | 47 to 59%
Nc1nnc(SCC(=O)Nc2ccc(Cl)cc2)[nH]1 | – | 19 to 38%
Cc1ccc(-c2ccc(C(=O)O)s2)cc1 | – | 4 to 18%
CC(=O)c1c(O)nc2ccccn12 | – | 16 to 43%
CN(C)Cc1c(C(=O)O)nc2ccccn12 | – | 11 to 20%
Nc1nnc(SCC(=O)c2ccc(O)cc2O)[nH]1 | – | 2 to 19%

SMILES | IC50 [1] | inhibition [2]
Cc1ccc2nc(-c3ccccn3)cc(C(=O)O)c2c1 | – | 28%
CC(C)OC(=O)CSc1nnc(N)[nH]1 | – | 23 to 38%
CCc1nnc(SCC(=O)c2ccc(C)cc2C)[nH]1 | – | 14 to 45%
Cc1n[nH]c(SCC(=O)c2cccc([N+](=O)[O-])c2)n1 | 1.2 µM | –
Cc1ccc(-c2noc(-c3ccccc3N)n2)cc1 | – | 2 to 52%
Cc1cc(C(=O)O)n[nH]1 | – | 34 to 42%
c1ccn2c(C3CCCN3)nnc2c1 (stereo not drawn) | – | 2 to 51%
Oc1ccc(-c2ccc(F)cc2)nn1 | – | 44 to 66%
CCc1n[nH]c(SCC(=O)c2cccc([N+](=O)[O-])c2)n1 | – | 16 to 44%
O=C(NCc1ccccn1)c1ccc2[nH]c(=O)c(=O)[nH]c2c1 | – | 36 to 40%
COC(=O)CSc1n[nH]c(-c2ccncc2)n1 | – | 1 to 39%
Cc1ccc(-n2nnc(C(=O)O)c2C)cc1C | – | 41%
CCc1ccc(NC(=O)CSc2nnc[nH]2)cc1 | – | 18 to 60%
C1CCc2nnc(-c3nnc4n3CCCCC4)n2CC1 | – | 1 to 60%
O=C(NCCCCl)C(=O)NCCCCl | – | 8 to 43%
NC(=O)CSc1nnc(-c2ccccc2)[nH]1 | – | 22 to 45%
Nc1n[nH]c(SCC(=O)c2ccc([N+](=O)[O-])cc2)n1 | – | 19 to 53%
c1ccc(-c2nc3ccccc3[nH]2)nc1 | – | 1 to 35%
O=C(O)c1ccc(COc2ccc(F)cc2)o1 | – | 10 to 16%
Sc1nnc(-c2ccc(Br)cc2)[nH]1 | – | 33 to 61%
c1ccc(-c2n[nH]c(-c3ccccn3)n2)cc1 | – | 6 to 23%
CC(N)c1ncc(-c2ccc(F)cc2)o1 (stereo not drawn) | – | 46 to 50%
Nc1cc(-c2ccccn2)n[nH]1 | – | 1 to 45%

SMILES | IC50 [1] | inhibition [2]
Cc1ccc(C(=O)CSc2nnc(N)[nH]2)cc1 | – | 17 to 52%
O=c1[nH]c2cccc3c2n(c1=O)CCO3 | – | 24 to 32%
COC(=O)c1ccc(CSc2nc[nH]n2)o1 | – | 30 to 59%
Cc1cc(C)n(-c2ccc(Cl)c(C(=O)O)n2)n1 | – | 15 to 77%
Nc1n[nH]c(SCc2cccc(Br)c2)n1 | – | 55 to 64%
Nc1nnc(SCCOc2ccc(Cl)cc2)[nH]1 | – | 31 to 32%
O=C(O)c1nn(-c2ccccc2)c2c1CCC2 | – | 45 to 51%
Cc1cc(C)nc(SCc2ccc(C(=O)O)o2)n1 | – | 9 to 11%
O=C(O)c1ccc(S(=O)(=O)N2CCOCC2)o1 | – | 8 to 67%
O=C(O)c1cnc(-c2cccc(Cl)c2)o1 | – | 1 to 37%
Nc1nnc(SCC(=O)OCc2ccccc2)[nH]1 | – | 20 to 34%
O=C(CSc1nnc[nH]1)Nc1ccccc1 | – | 2 to 60%
O=C(O)c1cnc2c(ccc3ccccc32)c1O | – | 22 to 43%
CCc1nnc(SCC(=O)c2ccc([N+](=O)[O-])cc2)[nH]1 | – | 75 to 81%
CC(C)Oc1ccc(CCSc2nnc(N)[nH]2)cc1 | – | 47 to 53%
O=C(O)c1ccc(S(=O)(=O)c2ccc(Cl)cc2)o1 | – | 41 to 68%
COCCCn1cnc2sc(C(=O)O)c(C)c2c1=O | – | 7 to 22%
Oc1ccc2nc(-c3ccccn3)oc2c1 | – | 1 to 43%
CC(C)c1ccc(C(=O)CSc2nc[nH]n2)cc1 | – | 1 to 32%
Cc1cccc2nc(C(=O)O)cn12 | – | 38 to 58%
N#CC1=C(c2ccccc2)CSC(c2ccccn2)=NC1=N | – | 2 to 20%
COc1ccc(C(=O)CSc2nnc(C)[nH]2)cc1C | – | 16 to 56%
Cc1c(Cl)cccc1NC(=O)CSc1nnc[nH]1 | – | 22 to 62%
